What was measured:
[1] = test system: Blood; assay: Biodistribution in Sprague-Dawley rat blood assessed as formation of perzinfotel at 10 mg/kg, po after 0.167 hrs; type: ADME, organism-based; design: dose 10 mg/kg, route oral; conditions: in vivo
Summary of the method: (§1)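 Male Sprague-Dawley rats given [14C]-labelled compound by oral gavage (parent at 30 mg/kg, prodrug at 10 mg/kg). Blood, plasma and brain taken at 0.167, 0.5, 1, 4, 8 and 24 h (n = 3 rats/time point). Total radioactivity measured in each matrix. Metabolite profiles from HPLC with in-line radioactivity detection.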

[2] = test system: Plasma; assay: Biodistribution in Sprague-Dawley rat plasma assessed as formation of perzinfotel at 10 mg/kg, po after 0.167 hrs; type: ADME, organism-based; design: dose 10 mg/kg, route oral; conditions: in vivo; summary of the method: as §1
[3] = test system: Brain; assay: Biodistribution in Sprague-Dawley rat brain assessed as formation of perzinfotel at 10 mg/kg, po after 0.167 hrs; type: ADME, organism-based; design: dose 10 mg/kg, route oral; conditions: in vivo; summary of the method: as §1
[4] = test system: Blood; assay: Biodistribution in Sprague-Dawley rat blood assessed as formation of perzinfotel at 10 mg/kg, po after 0.5 hrs; type: ADME, organism-based; design: dose 10 mg/kg, route oral; conditions: in vivo; summary of the method: as §1
[5] = test system: Plasma; assay: Biodistribution in Sprague-Dawley rat plasma assessed as formation of perzinfotel at 10 mg/kg, po after 0.5 hrs; type: ADME, organism-based; design: dose 10 mg/kg, route oral; conditions: in vivo; summary of the method: as §1
[6] = test system: Brain; assay: Biodistribution in Sprague-Dawley rat brain assessed as formation of perzinfotel at 10 mg/kg, po after 0.5 hrs; type: ADME, organism-based; design: dose 10 mg/kg, route oral; conditions: in vivo; summary of the method: as §1
[7] = test system: Plasma; assay: Stability in rat plasma assessed as conversion of benzoic acid [2-(8,9-dioxo-2,6-diaza-bicyclo[5.2.0]non-1(7)-en-2-yl)-ethyl]-hydroxy-phosphinoyloxymethyl ester to perzinfotel after 3 hrs by Lc/MS analysis; type: ADME, cell-free
Summary of the method: (§2)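 Dissolved at 0.05 mg/mL in rat plasma and incubated at 37 °C for 0–24 h. Samples quenched with acetonitrile and centrifuged; supernatant diluted and run on HPLC. Parent and conversion products quantified by peak area at 304 nm, corrected by internal standard, and confirmed by LC/MS. Kinetics fitted to a two-step first-order model.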

[8] = Chemical stability at pH 1 after 4 hrs; type: physicochemical; conditions: buffer, read-out: Stability
Summary of the method: (§3)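 Compound at 0.01 mg/mL final in a 9:1 mix of aqueous buffer (pH 1.0, 4.5, 6.6 or 7.4) or simulated gastric fluid with acetonitrile, held at 37 °C in the autosampler. Injected every 4 h over 24 h onto C8 HPLC. Percent remaining from peak area at 304 nm, corrected by internal standard; products confirmed by LC/MS (-ESI).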

[9] = Chemical stability at pH 4.5 after 4 hrs; type: physicochemical; conditions: buffer, read-out: Stability; summary of the method: as §3
[10] = Chemical stability at pH 6.6 after 4 hrs; type: physicochemical; conditions: buffer, read-out: Stability; summary of the method: as §3
[11] = Chemical stability at pH 7.4 after 4 hrs; type: physicochemical; conditions: buffer, read-out: Stability; summary of the method: as §3
[12] = Chemical stability in simulated gastric fluid after 4 hrs; type: physicochemical; conditions: read-out: Stability; summary of the method: as §3
[13] = Chemical stability in simulated intestinal bile fluid after 4 hrs; type: physicochemical; conditions: read-out: Stability
Summary of the method: (§4)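 Compound taken up in 9:1 simulated intestinal bile fluid:acetonitrile at a final 0.01 mg/mL, held in a 37 °C autosampler. HPLC injections every 4 h over 24 h. Percent remaining taken from peak area at 304 nm, corrected by internal standard. Products identified by LC/MS (-ESI).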

[14] = Chemical stability at pH 1 after 8 hrs; type: physicochemical; conditions: buffer, read-out: Stability; summary of the method: as §3
[15] = Chemical stability at pH 4.5 after 8 hrs; type: physicochemical; conditions: buffer, read-out: Stability; summary of the method: as §3
[16] = Chemical stability at pH 6.6 after 8 hrs; type: physicochemical; conditions: buffer, read-out: Stability; summary of the method: as §3
[17] = Chemical stability at pH 7.4 after 8 hrs; type: physicochemical; conditions: buffer, read-out: Stability; summary of the method: as §3
[18] = Chemical stability in simulated gastric fluid after 8 hrs; type: physicochemical; conditions: read-out: Stability; summary of the method: as §3
[19] = Chemical stability in simulated intestinal bile fluid after 8 hrs; type: physicochemical; conditions: read-out: Stability; summary of the method: as §4
[20] = Chemical stability at pH 1 after 12 hrs; type: physicochemical; conditions: buffer, read-out: Stability; summary of the method: as §3
[21] = Chemical stability at pH 4.5 after 12 hrs; type: physicochemical; conditions: buffer, read-out: Stability; summary of the method: as §3
[22] = Chemical stability at pH 6.6 after 12 hrs; type: physicochemical; conditions: buffer, read-out: Stability; summary of the method: as §3
[23] = Chemical stability at pH 7.4 after 12 hrs; type: physicochemical; conditions: buffer, read-out: Stability; summary of the method: as §3
[24] = Chemical stability in simulated gastric fluid after 12 hrs; type: physicochemical; conditions: read-out: Stability; summary of the method: as §3
[25] = Chemical stability in simulated intestinal bile fluid after 12 hrs; type: physicochemical; conditions: read-out: Stability
Summary of the method: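 Compound at 0.01 mg/mL final in a 9:1 mix of simulated intestinal bile fluid and acetonitrile at 37 °C. Fed-state medium pH 5.5 with 10 mM sodium taurocholate; fasted-state medium pH 6.0 with 1 mM. Sampled every 4 h to 24 h by HPLC. Percent remaining from 304 nm peak area, corrected by internal standard.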

[26] = Chemical stability at pH 1 after 16 hrs; type: physicochemical; conditions: buffer, read-out: Stability; summary of the method: as §3
[27] = Chemical stability at pH 4.5 after 16 hrs; type: physicochemical; conditions: buffer, read-out: Stability; summary of the method: as §3
[28] = Chemical stability at pH 6.6 after 16 hrs; type: physicochemical; conditions: buffer, read-out: Stability; summary of the method: as §3
[29] = Chemical stability at pH 7.4 after 16 hrs; type: physicochemical; conditions: buffer, read-out: Stability; summary of the method: as §3
[30] = Chemical stability in simulated gastric fluid after 16 hrs; type: physicochemical; conditions: read-out: Stability; summary of the method: as §3
[31] = Chemical stability in simulated intestinal bile fluid after 16 hrs; type: physicochemical; conditions: read-out: Stability; summary of the method: as §4
[32] = Chemical stability at pH 1 after 20 hrs; type: physicochemical; conditions: buffer, read-out: Stability; summary of the method: as §3
[33] = Chemical stability at pH 4.5 after 20 hrs; type: physicochemical; conditions: buffer, read-out: Stability; summary of the method: as §3
[34] = Chemical stability at pH 6.6 after 20 hrs; type: physicochemical; conditions: buffer, read-out: Stability; summary of the method: as §3
[35] = Chemical stability at pH 7.4 after 20 hrs; type: physicochemical; conditions: buffer, read-out: Stability; summary of the method: as §3
[36] = Chemical stability in simulated gastric fluid after 20 hrs; type: physicochemical; conditions: read-out: Stability; summary of the method: as §3
[37] = Chemical stability in simulated intestinal bile fluid after 20 hrs; type: physicochemical; conditions: read-out: Stability; summary of the method: as §4
[38] = Chemical stability at pH 1 after 24 hrs; type: physicochemical; conditions: buffer, read-out: Stability; summary of the method: as §3
[39] = Chemical stability at pH 4.5 after 24 hrs; type: physicochemical; conditions: buffer, read-out: Stability; summary of the method: as §3
[40] = Chemical stability at pH 6.6 after 24 hrs; type: physicochemical; conditions: buffer, read-out: Stability; summary of the method: as §3
[41] = Chemical stability at pH 7.4 after 24 hrs; type: physicochemical; conditions: buffer, read-out: Stability; summary of the method: as §3
[42] = Chemical stability in simulated gastric fluid after 24 hrs; type: physicochemical; conditions: read-out: Stability; summary of the method: as §3
[43] = Chemical stability in simulated intestinal bile fluid after 24 hrs; type: physicochemical; conditions: read-out: Stability; summary of the method: as §4
[44] = Half life in Sprague-Dawley rat plasma assessed as loss of 3-{2[8,9-Dioxo-2,6-diazabicyclo[5.2.0-[non-1(7)-en-2-yl}-3-oxido-7-oxo-7-phenyl-2,4,6-trioxa-3-phosphahept-1-yl Benzoate; type: ADME; summary of the method: as §2
[45] = Half life in pH 8.5 buffer assessed as loss of 3-{2[8,9-Dioxo-2,6-diazabicyclo[5.2.0-[non-1(7)-en-2-yl}-3-oxido-7-oxo-7-phenyl-2,4,6-trioxa-3-phosphahept-1-yl Benzoate; type: physicochemical
Summary of the method: (§5)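 Compound at a final 0.01 mg/mL in 9:1 pH 8.5 buffer or simulated intestinal fluid:acetonitrile, 37 °C. HPLC injections every 4 h over 24 h, with peak area at 304 nm corrected by internal standard and identities confirmed by LC/MS. Conversion kinetics fitted to a two-step first-order model to give rate constants, half-lives and Tmax of the hemiester.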

[46] = Half life in simulated intestinal fluid assessed as loss of 3-{2[8,9-Dioxo-2,6-diazabicyclo[5.2.0-[non-1(7)-en-2-yl}-3-oxido-7-oxo-7-phenyl-2,4,6-trioxa-3-phosphahept-1-yl Benzoate; type: physicochemical; summary of the method: as §5
[47] = target: Glutamate NMDA receptor; assay: Displacement of [3H]CGP-39653 from rat brain NMDA receptor
Summary of the method: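 Competitive displacement of [3H]CGP-39653 at the NMDA recognition site, using rat whole-brain membranes.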

[48] = target: Glutamate NMDA receptor (Rattus norvegicus) (UniProt P35439+Q00959+Q00960+Q00961+Q62645+Q8VHN2+Q9R1M7); assay: Antagonist activity at rat brain NMDA receptor assessed as inhibition of glutamate-induced [3H]TCP binding at 300 uM
Summary of the method: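 Functional NMDA antagonism was measured as inhibition of glutamate-stimulated [3H]-TCP binding to rat whole-brain membranes. The value is percent inhibition at a single concentration.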

[49] = organism: Rattus norvegicus; assay: Antinociceptive activity in Sprague-Dawley rat assessed as reversal of PGE2-induced thermal hypersensitivity after 5 hrs; type: functional
Summary of the method: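 Male Sprague-Dawley rats (200-250 g) fasted ~16 h and dosed orally in 2% Tween-80/0.5% methylcellulose (1 mL/kg) 0.5-48 h before intradermal PGE2 (0.1 mg in 50 µL). Tail-withdrawal latency was read 30 min later in water at 34-58 °C, with a 20 s cutoff. T10 from each rat's temperature-effect curve; within-subjects repeated-measures ANOVA, p < 0.05.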

With O=C(OCOP(=O)(CCN1CCCNc2c1c(=O)c2=O)OCOC(=O)c1ccccc1)c1ccccc1 the Drug uptake [1] was 88%, the Drug uptake [2] was 88% and the Drug uptake [3] was 88%. For the same compound, the Drug uptake [4] was 98%, the Drug uptake [5] was 98% and the Drug uptake [6] was 98%. It also gave a Stability [7] of 90%, a remaining at 4 h [8] of 99.7% and a remaining at 4 h [9] of 100%. For the same compound, the remaining at 4 h [10] was 98.1%, the remaining at 4 h [11] was 91.6% and the remaining at 4 h [12] was 99.6%. For the same compound, the remaining at 4 h [13] was 99.5%, the remaining at 8 h [14] was 99.3% and the remaining at 8 h [15] was 100%. The remaining at 8 h [16] was 95.7%, the remaining at 8 h [17] was 83.2% and the remaining at 8 h [18] was 99.3%. For the same compound, the remaining at 8 h [19] was 99.3%, the remaining at 12 h [20] was 98.9% and the remaining at 12 h [21] was 99.8%. It also gave a remaining at 12 h [22] of 93.7%, a remaining at 12 h [23] of 75.6% and a remaining at 12 h [24] of 99%. For the same compound, the remaining at 12 h [25] was 98.6%, the remaining at 16 h [26] was 98.5% and the remaining at 16 h [27] was 99.7%. It also gave a remaining at 16 h [28] of 91.5%, a remaining at 16 h [29] of 68.7% and a remaining at 16 h [30] of 98.7%. The remaining at 16 h [31] was 98.6%, the remaining at 20 h [32] was 98% and the remaining at 20 h [33] was 99.5%. For the same compound, the remaining at 20 h [34] was 89.4%, the remaining at 20 h [35] was 62.2% and the remaining at 20 h [36] was 98.3%. The remaining at 20 h [37] was 98.5%, the remaining at 24 h [38] was 97.9% and the remaining at 24 h [39] was 99.5%. It also gave a remaining at 24 h [40] of 87.4%, a remaining at 24 h [41] of 56.7% and a remaining at 24 h [42] of 98%. It also gave a remaining at 24 h [43] of 98.1%, a half-life [44] of under 4.2 min and a half-life [45] of 1.84 h. It also gave a half-life [46] of 3.57 h, an IC50 [47] of 4.2 µM and an inhibition [48] of 8%. The ED50 [49] was 10 mg/kg.
